Laboratory results from PubChem BioAssay.
A number with no mark means an inactive call. Inconclusive results are not listed. Calls of active or inactive are those of the source.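 Rule for the calls, unless noted: active = viability increase at or above a cutoff of the median across tested compounds plus 3 SD (cut at about 8.5% in these data, passing the limit was not always enough); inconclusive = some gains above the cutoff, reason not given; inactive = the rest.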

Legend:
[1] = S. cerevisiae growth inhibition in permissive medium (OD615), pilot counter-assay for S. cerevisiae lifespan shortening project, permissive growth control (AID 705;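 active = growth inhibition above 25% in both replicates, a cutoff set 3 SD above the mean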); conditions: OD615, 24 h, at 10 µM, hits give high values
Summary of the method: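 System: S. cerevisiae with engineered DeaD lifespan system / Measured by: absorbance (optical density) at 615 nm / Read-out: reduction in yeast growth (OD615) / Times: 4 h cell pre-growth, 24 h exposure at 30 °C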

[2] = S. cerevisiae growth inhibition in restrictive medium, OD615, pilot screen, restrictive growth control, yeast lifespan reduction project (AID 706;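 active = growth inhibition above a set limit, 3 SD over mean compound inhibition, in both replicates, cut at about 43% in these data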;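 note: modified DeaD lifespan yeast strain shifted to restrictive glucose medium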); conditions: OD615, 48 h, at 10 µM, hits give high values
Summary of the method: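 System: Engineered S. cerevisiae DeaD strain | Buffer or medium: Glucose-based CSMM-D restrictive medium | Schedule: 4 h pre-incubation, 48 h exposure at 30 °C | Technique: Optical density at 615 nm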

[3] = doxorubicin toxicity protection in MRP-1 cells – H69AR cells, CellTiter-Glo, duplicate, MRP-1 activator project, pilot screen (AID 807); conditions: H69AR viability with doxorubicin, CellTiter-Glo luminescence; at 10 µM; hits give high values;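 note: compound pretreatment 18-22 h then 72 h combined with doxorubicin; 0% = doxorubicin alone and 100% = vehicle without doxorubicin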
[4] = viability of HCT116 without oncogenic beta-catenin – human colon tumor cells, pilot screen (AID 823;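 active = cell viability at or below a set limit in both duplicate runs, the limit being the all-compound median minus 4 SD, cut at about 23% in these data, passing the limit was not always enough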;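 note: 0% = wells killed by 20 µM Hyamine and 100% = untreated DMSO cell wells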); conditions: HCT116 beta-catenin knockout viability, CellTiter-Glo, 60 h; at 10 µM; hits give low values
[5] = viability of PTEN-null HCT116 cells – cell-based, HCT116 clonal line, CellTiter-Glo, pilot screen (AID 824;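 active = viability at or below 27.92% in each of two runs, the all-compound median minus 4 SD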;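 note: 0% = 20 µM Hyamine control and 100% = vehicle cell control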); conditions: HCT116 PTEN-deleted viability, 60 h, at 10 µM, hits give low values
[6] = RAM pathway blockade in budding yeast – dse1pr::URA3 reporter, 5-FOA selection, pilot screen (AID 869;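 active = inhibition over a set limit, the all-compound mean plus 3 SD, in both replicate runs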;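 note: 0% = DMSO wells with no growth and 100% = 10 µM 1-NA-PP1 with full growth; RAM network block rescues cells from 5-FOA so hits raise OD615 growth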); conditions: S. cerevisiae dse1pr::URA3 5-FOA growth, OD615, 2 d; at 10 µM; hits give high values; strain carries analog-sensitive mutant Cbk1 kinase
[7] = RAM signaling pathway blockade in yeast – S. cerevisiae, Pdr1DBD-CYC8 efflux-inhibited sensitized strain, primary screen (AID 1298;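 active = RAM network inhibition above 8.4% in each of two replicates, 3 SD over the compound average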;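 note: 0% = DMSO untreated cells without growth and 100% = 10 µM 1-NA-PP1 full growth; higher means more yeast growth rescued from 5-FOA killing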); conditions: S. cerevisiae cbk1-as DSE1-URA3 strain, 5-FOA growth OD615, 2 d; at 50 µM; hits give high values

| Compound | growth inhibition [1] | growth inhibition [2] | viability increase [3] | viability [4] | viability [5] | inhibition [6] | RAM network inhibition [7] |
| --- | --- | --- | --- | --- | --- | --- | --- |
| Cc1cc(C)c(S(=O)(=O)Nc2ccc(OCC(=O)O)cc2)c(C)c1 | -6.34% | -3.2% | -0.81% | 93.7% | 90.5% | -0.28% | -0.63% |
| CCCS(=O)(=O)NCCc1cc2ccc(OC)cc2[nH]c1=O | -13.2% | -5.31% | -2.79% | 97.4% | 90.1% | 2.56% | 2.19% |
| CCC(C)NS(=O)(=O)c1ccc(NC(=O)c2c(-c3ccccc3)noc2C)cc1 (configuration not stated) | -6.46% | -11% | -0.12% | 86.3% | 71.1% | 0.48% | 5.94% |
| Cc1cc(C)c(C#N)c(SCC(=O)c2cccs2)n1 | -9.34% | 1.01% | -4.41% | 78% | 84.8% | 1.6% | 0.97% |
| O=C(CN1C(=O)CSc2ncccc21)N1CCOCC1 | 7% | -0.87% | -0.22% | 97.9% | 101% | -0.115% | 7.38% |
| CCC(CO)N=CC1=C(O)C(C(=O)c2ccccc2)CCC1=O (configuration not stated) | -10.4% | -14.8% | 1.63% | 96.5% | 105% | 0.62% | 2.38% |
| O=C(NCc1cn2ccccc2n1)c1ccc(Br)o1 | -7.75% | -0.96% | -1.31% | 96.5% | 92.3% | 2.42% | 3.98% |
| Cc1c(Br)cc(C(=O)N2CCCC2)c(C)c1C | -12.7% | -11.1% | -2.86% | 102% | 98.9% | 0.205% | 3.08% |
| NC(=O)C1CCN(C(=O)c2ccc(CS(=O)(=O)c3c(Cl)cccc3Cl)o2)CC1 | -1.46% | -0.415% | -0.98% | 109% | 98.3% | 1.49% | 1.38% |
| Cn1c(NC(=O)c2ccc(C(C)(C)C)cc2)cc(=O)n(C)c1=O | -2.62% | -6.46% | -2.04% | 91.1% | 96.5% | 1.97% | 1.63% |
| CC(CC1C(C#N)=C(N)OC2=C1C(=O)CCC2)c1ccccc1 (configuration not stated) | -23.1% | -13.3% | -1.89% | 98.6% | 99.3% | 0.91% | 5.88% |
| CCCCNc1nc2c(c(=O)n(C)c(=O)n2C)n1CCC | -8.32% | -0.415% | 0.36% | 97.1% | 96% | -0.375% | 1.74% |
| CCOc1ccc(-c2nc(C#N)c(N3CCN(Cc4ccccc4)CC3)o2)cc1 | -4.62% | 8.5% | -0.05% | 78.6% | 87.2% | -0.36% | 3.33% |
| C=CCn1c(SCC(=O)Nc2cc(C)nn2-c2ccccc2)nnc1C1CCCCC1 | -7.09% | -6.5% | -1.14% | 90.8% | 94.3% | 0.165% | 3.38% |
| CCOC(=O)CSc1nc2nc(C)cc(C)n2n1 | 4.15% | 6.3% | -1.33% | 101% | 96% | 2.5% | 4.98% |
| Cc1ccc(-c2nc(C#N)c(NCCN3CCCCC3)o2)cc1 | 12.4% | -1.35% | -3.34% | 92.5% | 92.5% | 1.4% | -1.13% |
| C=CCSc1nnc2c(n1)[nH]c1c(C)cccc12 | -27.3% | 3.13% | -5.97% | 64.6% | 65.6% | 1.71% | 5.38% |
| CCN(CC)C(=O)C1CCN(S(=O)(=O)c2ccc(C3CNC(=O)C3)cc2)CC1 (configuration not stated) | 3.76% | -0.015% | 0.02% | 99.9% | 106% | 1.81% | 2.47% |

| Compound | growth inhibition [1] | growth inhibition [2] | viability increase [3] | viability [4] | viability [5] | inhibition [6] | RAM network inhibition [7] |
| --- | --- | --- | --- | --- | --- | --- | --- |
| Cc1ccc(-c2nnc3ccc(SC(C)C(=O)O)nn23)cc1 (configuration not stated) | 13.9% | 60.9% (active) | -1.29% | 99.1% | 97.8% | 2.31% | 3.9% |
| O=C1CC(C(=O)N2CCN(c3ccc(F)cc3)CC2)CN1CCc1ccccc1 (configuration not stated) | -1.65% | 5.89% | -2.3% | 99.2% | 92.6% | -0.23% | 1.03% |
| CN(Cc1ccccc1)S(=O)(=O)c1ccc2[nH]c(=O)oc2c1 | -17.3% | -30.6% | -0.12% | 109% | 96% | 0.425% | 5.4% |
| COc1ccc(-n2c(SCC(=O)Nc3nccs3)nc3c(c2=O)SC(C)C3)cc1 (configuration not stated) | -7.21% | -3.74% | -2.46% | 97.1% | 93% | 1.56% | 7.02% |
| O=C(C1CC1)N1CCc2cc(Br)cc(S(=O)(=O)NCc3ccc4c(c3)OCO4)c21 | -4.48% | -5.21% | -1.52% | 87.1% | 86.1% | 1.23% | 5.72% |
| COc1cc(Br)c(CC(=O)O)cc1OC | -24.6% | -13.7% | -0.03% | 98.2% | 97.1% | 2.38% | 3.76% |
| CCc1nc(N(CC)CC)c2oc3ccccc3c2n1 | -2.86% | -35.2% | -4.87% | 75.5% | 71% | -0.16% | 1.04% |
| CN(CC(=O)N1CCc2ccccc21)S(=O)(=O)c1cccc2cccnc12 | -0.355% | -2.55% | -3.47% | 93.9% | 90.8% | 1.47% | 8.8% |
| Cc1ccc(S(=O)(=O)N(C)CCCC(=O)N2CCOCC2)cc1 | -17.3% | -6.47% | -1.27% | 101% | 96.1% | 1.17% | 3.03% |
| CCOC(=O)NCCc1ccc(OC)cc1 | -4.17% | 5.72% | 1.36% | 99.9% | 95.8% | 1.83% | 0.56% |
| COc1ccc(/C(N)=C/C(=O)C(C)(C)C)cc1 | -14.2% | -11.6% | 0.55% | 96.1% | 98.2% | 2.5% | 4.84% |
| COc1ccccc1CNS(=O)(=O)c1ccc2c(c1)oc(=O)n2C | -4.47% | -0.685% | -0.99% | 101% | 86.7% | 0.795% | 0.32% |
| CCOC(=O)N1CCN(c2ccc3nnnn3n2)CC1 | -4.75% | 1.97% | 0.77% | 101% | 101% | 0.275% | 0.43% |
| C=CCc1cccc2cc(C(=O)N(C)C)c(=O)oc12 | -7.92% | -6.08% | -1.06% | 105% | 93.8% | 1.53% | 2.04% |
| N#Cc1c(NC(=O)c2cc(C3CC3)on2)sc2c1CCC2 | -1.24% | 5.11% | -5.36% | 38.9% | 34.1% | 3.44% | -1.72% |
| CC1=C(C(N)=O)C(c2ccccc2)n2nc(-c3cccs3)nc2N1 (configuration not stated) | -9.84% | 2.11% | -3.8% | 101% | 93.8% | 2.46% | 3.65% |
| CCOC(=O)C1=C2N(C)c3ccccc3N2CCC1=O | 8.71% | 4.85% | -3.21% | 97.5% | 93.8% | 1.9% | -0.41% |
| Cc1csc2ncc(C(=O)Nc3ccc(C(F)(F)F)cc3)c(=O)n12 | -10.2% | -17.2% | -2.44% | 84.8% | 85.8% | 3.73% | 3.03% |
